Data published in ChEMBL document CHEMBL1122138, “Fluorinated retinoic acids and their analogues. 3. Synthesis and biological activity of aromatic 6-fluoro analogues” (1982).

What was measured:
Assay type in all cases: functional
Mus musculus [1] = assay: Antipapilloma activity was measured in mice as percentage effect by ip administration at the dose of 10 mg/kg/day.; conditions: route intraperitoneal
Mus musculus [2] = species: Mus musculus; assay: Hypervitaminosis A dose, a measure of toxicity, in mice was determined
Method in brief: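 Mice received retinoid suspended in water with 0.1% carboxymethylcellulose and 0.01% Triton X-100. Dosing was ip daily Mon–Fri in week 1 and Mon–Thu in week 2. Symptoms were scored one day after the last injection: weight loss, skin redness/scaling, hair loss, nose/mouth mucosal changes, bone fractures. The value is the lowest daily dose at which 2 of 3 mice show one or more symptoms.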

Mus musculus [3] = assay: Antipapilloma activity was measured in mice as percentage effect by ip administration at the dose of 5 mg/kg/day.; conditions: route intraperitoneal
Mus musculus [4] = assay: Antipapilloma activity was measured in mice as percentage effect by ip administration at the dose of 20 mg/kg/day.; conditions: route intraperitoneal
Mus musculus [5] = assay: Antipapilloma activity was measured in mice as percentage effect by ip administration at the dose of 40 mg/kg/day.; conditions: route intraperitoneal
Mus musculus [6] = assay: Antipapilloma activity was measured in mice as percentage effect by ip administration at the dose of 80 mg/kg/day.; conditions: route intraperitoneal

Compound	Effect (Mus musculus [1]) [%]	Dose (Mus musculus [2]) [mg/kg]	Effect (Mus musculus [3]) [%]	Effect (Mus musculus [4]) [%]	Effect (Mus musculus [5]) [%]	Effect (Mus musculus [6]) [%]
COC(=O)/C=C(C)/C=C/C(F)=C(C)/C=C/c1c(C)cc(OC)c(C)c1C	-35	50	-28	-60	-79	
COC(=O)/C=C(C)/C=C/C(F)=C(C)/C=C/c1c(Cl)cc(OC)c(C)c1C		200			-41	
COC(=O)/C=C(C)/C=C/C(F)=C(C)/C=C/c1c(Cl)cc(OC)c(C)c1Cl		200				-64
COC(=O)/C=C(C)/C=C/C(F)=C(C)/C=C/c1c(Cl)cc(OC)c(Cl)c1Cl		>200				-58
COC(=O)/C=C(C)/C=C/C(F)=C(C)/C=C/c1c(C)cc(OC)c(C)c1Cl		50		-56		
COC(=O)/C=C(C)/C=C/C(F)=C(C)/C=C/c1c(C)cc(C)c(Cl)c1C		200				-48
